PRMT1 FP inh – PRMT1 methyltransferase inhibitors, primary screen, biochemical, fluorescence polarization; Protein arginine N-methyltransferase 1 (Homo sapiens), Q99873; recombinant PRMT1, activity-based probe fluorescence polarization; inhibition, % at 2.79 µM; hit rate 1.3% among 370,000;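 active = inhibition above about 21% made by adding two undisclosed values, limit read from the data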
UHRF1 MBD2 ctr – UHRF1 methylated DNA binding inhibitors, primary screen, counter-screen for MBD2 inhibitor project, biochemical, TR-FRET, human UHRF1, single concentration. AID 687016, 2013. hit rate 0.75% among 370,000. UHRF1 binding to methylated oligo. inhibition, % at 4.4 µM. E3 ubiquitin-protein ligase UHRF1 (Homo sapiens), Q96T88; in the data active = inhibition above about 21%;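 also: UHRF1 SRA domain binding a hemimethylated CpG hairpin DNA probe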
RBBP9 inh – human RBBP9 inhibitors, primary screen, biochemical, fluorescence polarization, FP-Rh probe, HTS. hit rate 0.2% among 220,000. inhibition, % at 7.94 µM. recombinant RBBP9;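 active = inhibition above the campaign mean of all tested compounds plus 3 SD, cut at about 14% in these data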
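System: RBBP9 protein | Quantity: 2.5 µM RBBP9 dispensing solution, before mixing | Reagent: FP-Rh probe, 375 nM dispensing solution | Timing: Enzyme-compound preincubation 30 min, then probe labeling 45 min, 25 °C | Measured by: Fluorescence polarization | Read-out: % inhibition | Replication: One well per compound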
LEDGF integ inh – blockers of LEDGF/p75-dependent integrase strand transfer – biochemical, TR-FRET, high throughput, primary screen; inhibition, % at 3.7 µM; hit rate 0.64% among 370,000; TR-FRET IN-LEDGF/p75 DNA integration, Eu/Cy5; HIV-1 integrase (with human LEDGF/p75); AID 743269, 2014;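 active = inhibition above the screen-wide mean plus 3 SD, cut at about 13% in these data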;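 also: signal is the Cy5 over europium emission ratio at 671 and 618 nm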
ABHD5 PLIN5 PPI – ABHD5-PLIN5 interaction inhibitors, primary screen, cell lysate, split luciferase complementation, luminescence; Perilipin-5 (Homo sapiens) + 1-acylglycerol-3-phosphate O-acyltransferase ABHD5 (Homo …; Split G. princeps luciferase complementation, 4 h; inhibition, % at 4 µM; hit rate 0.78% among 360,000; AID 602281, 2012;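 active = inhibition above the mean inhibition across every tested compound plus 3 SD, cut at about 22% in these data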
Target sequence (Q00G26 whole entry, looked up): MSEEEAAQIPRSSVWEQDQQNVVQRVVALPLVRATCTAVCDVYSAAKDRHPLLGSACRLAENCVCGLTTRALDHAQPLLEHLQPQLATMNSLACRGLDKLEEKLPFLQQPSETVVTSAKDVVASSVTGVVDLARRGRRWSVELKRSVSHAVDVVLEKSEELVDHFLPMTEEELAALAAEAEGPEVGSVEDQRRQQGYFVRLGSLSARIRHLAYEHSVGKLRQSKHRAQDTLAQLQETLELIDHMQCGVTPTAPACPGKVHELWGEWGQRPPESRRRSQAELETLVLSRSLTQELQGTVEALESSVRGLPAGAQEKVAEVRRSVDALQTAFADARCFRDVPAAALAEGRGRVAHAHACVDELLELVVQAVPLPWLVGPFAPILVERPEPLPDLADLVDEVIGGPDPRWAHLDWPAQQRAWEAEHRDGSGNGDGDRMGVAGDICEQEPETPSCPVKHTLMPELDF
Target sequence (Q8WTS1 whole entry, looked up): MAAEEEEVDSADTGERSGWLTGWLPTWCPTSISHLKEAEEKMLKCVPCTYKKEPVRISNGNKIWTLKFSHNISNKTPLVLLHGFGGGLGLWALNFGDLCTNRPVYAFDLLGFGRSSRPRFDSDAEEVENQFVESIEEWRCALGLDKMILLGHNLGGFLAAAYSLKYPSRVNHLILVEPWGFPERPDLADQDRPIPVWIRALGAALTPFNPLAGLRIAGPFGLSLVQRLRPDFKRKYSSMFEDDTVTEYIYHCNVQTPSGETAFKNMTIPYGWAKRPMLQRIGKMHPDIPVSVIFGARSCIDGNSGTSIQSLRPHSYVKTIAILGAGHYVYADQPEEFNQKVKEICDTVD
MBD2 DNA inh – inhibitors of MBD2 binding to methylated DNA, primary screen, biochemical, TR-FRET, DNA-binding domain, human | Methyl-CpG-binding domain protein 2 (Homo sapiens), Q9UBB5 | hit rate 0.31% among 370,000 | inhibition, % at 4.4 µM | MBD2 binding to methylated oligonucleotide; in the data active = inhibition above about 13%
Each line names hits and unclear results; the compound was inactive in the other large screens. Compounds with a hit are over-represented: about 3.1% of the library has one in this group of screens.

COc1cc(O)c(CCC(=O)c2ccc(OC)c(OC)c2)c(OC)c1	UHRF1 MBD2 ctr 63 (no result: RBBP9 inh)
CC(=O)c1c(C)n(-c2ccccc2)c2ccc(OCC(O)CN3CCOCC3)cc12 (configuration not stated)	UHRF1 MBD2 ctr 83
CCOC(=O)[C@@]12CCCC3=C1N(CCC3)C(=O)[C@H]2CC(=O)N1CCCC1	none (no result: RBBP9 inh, ABHD5 PLIN5 PPI)
O=C(C[n+]1cccc2ccccc21)c1ccc(Br)cc1	none (no result: RBBP9 inh)
Cc1oc(-c2ccccc2F)nc1CSCC(=O)NC1CCCC1	PRMT1 FP inh 24 (no result: RBBP9 inh)
Cc1nc(NC(=O)CSc2nc(N)cc(N)n2)sc1C	none (no result: RBBP9 inh)
Cc1ccc(-n2c(-c3ccccc3)cc(/C=N/NC(=O)CC#N)c2-c2ccccc2)cc1	none (no result: ABHD5 PLIN5 PPI)
CC(C)(C)NC(=O)/C(=C/c1ccco1)c1ccccc1	none
CC(C)(C)c1ccc(-c2noc(-c3ccc4c(c3)CCO4)n2)cc1	UHRF1 MBD2 ctr 25
CC1=NN(C(=O)COc2ccccc2)C(O)(c2cccnc2)C1 (configuration not stated)	UHRF1 MBD2 ctr 21
COc1ccc2[nH]c3c(c2c1)CCN[C@]31C(=O)N(C)c2ccc(Br)cc21	none (no result: RBBP9 inh, ABHD5 PLIN5 PPI)
CCCOc1ccc(N2C(=O)CC(N3CCOCC3)C2=O)cc1 (configuration not stated)	none
CCN(CC)C(=O)c1sc2nc(N3CCOCC3)c3c(c2c1N)CCCC3	PRMT1 FP inh 24
O=C(Nc1ccc(Cl)cc1)NC1CCCC1Cc1ccco1 (configuration not stated)	ABHD5 PLIN5 PPI 49 (no result: PRMT1 FP inh, UHRF1 MBD2 ctr, LEDGF integ inh, MBD2 DNA inh)
Cc1cc(Cl)cc2sc(=S)[nH]c12	PRMT1 FP inh 22 (no result: RBBP9 inh)
O=C(NC1CCCCN(Cc2ccc(Cl)cc2)C1=O)C(c1ccccc1)c1ccccc1 (configuration not stated)	none (no result: RBBP9 inh, ABHD5 PLIN5 PPI)
CCC(C)NC(=O)CCNS(=O)(=O)c1ccc(Br)cc1 (configuration not stated)	UHRF1 MBD2 ctr 32
COc1ccccc1-c1nc(S(=O)(=O)c2ccccc2)c(N2CCOCC2)o1	ABHD5 PLIN5 PPI 22 (no result: RBBP9 inh)
Cc1ccc(NNC(=O)Nc2ccc(Cl)cc2)nn1	PRMT1 FP inh 24
COc1cccc(C(C2=C(O)CC(C)(C)CC2=O)C2C(=O)CC(C)(C)CC2=O)c1 (configuration not stated)	none
Cc1ccc(Nc2ccc(C(=O)O)cc2N)cc1	PRMT1 FP inh 23.6 (no result: ABHD5 PLIN5 PPI)
Nc1cccc2c1C(=O)N(CC(=O)NC13CC4CC(CC(C4)C1)C3)C2=O	none
O=C1CCCC2=C1[C@@]1(O[C@H]3C=CC=CN23)C(=O)N(c2ccccc2)c2ccccc21	none (no result: RBBP9 inh, ABHD5 PLIN5 PPI)
CC(=O)N1CCN(c2ccc(NCc3ccccc3)cc2)CC1	none
CCN(C[C@H]1N[C@@](Cc2ccccc2)(C(=O)OC)[C@H]2C(=O)N(C)C(=O)[C@@H]12)S(=O)(=O)c1ccc(OC(F)(F)F)cc1	UHRF1 MBD2 ctr 21 (no result: RBBP9 inh)
CCN(CC)S(=O)(=O)c1cc(C(=O)Nc2ccccc2[N+](=O)[O-])ccc1Cl	UHRF1 MBD2 ctr 21.6
CCN1C(=O)CC(Sc2ccccc2C(=O)O)C1=O (configuration not stated)	none
CCOC(=O)CC[C@H]1CC[C@]2(CCCN(C(=O)c3ccco3)C2)O1	none (no result: RBBP9 inh, ABHD5 PLIN5 PPI)
CCNc1ccccc(C(=O)/C=C/c2ccc3c(c2)OCO3)c1=O	PRMT1 FP inh 26
CCCCCN1CCCCC(NC(=O)c2ccccc2OC)C1=O (configuration not stated)	none (no result: RBBP9 inh, ABHD5 PLIN5 PPI)
Cc1ccc(NC(=O)C2Cc3ccccc3O/C2=N\O)cc1C (configuration not stated)	UHRF1 MBD2 ctr 21 (no result: RBBP9 inh)
Cc1cccc(C2=CC(=O)CC(C)(C)C2=O)c1	none (no result: RBBP9 inh, ABHD5 PLIN5 PPI)
COc1ccc(S(=O)(=O)NCc2ccccn2)cc1NC(=O)c1ccc(C)cc1	none (no result: RBBP9 inh)
C(=N\Nc1nc(-c2ccccc2)cs1)/c1ccco1	PRMT1 FP inh 24
CSc1ccccc1NC(=O)CN(C)C(=O)CCc1c[nH]c2ccccc12	UHRF1 MBD2 ctr 21 (no result: RBBP9 inh)
CCCCN1CCN(C(=O)c2cn(C(C)c3ccccc3)nn2)CC1 (configuration not stated)	none (no result: RBBP9 inh, ABHD5 PLIN5 PPI)
Clc1ccccc1Cc1noc(CN2CCN3CCCC3C2)n1 (configuration not stated)	UHRF1 MBD2 ctr 29
COC(=O)CN1CCN(C(=O)c2csc(-c3ccccc3)n2)CC1	none (no result: RBBP9 inh, ABHD5 PLIN5 PPI)
O=C(CN1CCOCC1)Nc1nc2ccc(Br)cc2s1	PRMT1 FP inh 39.4
COC(=O)c1ccc2nc(-c3cccc(Cl)c3)c(CC3CCCCC3)n2c1	UHRF1 MBD2 ctr 21.7 (no result: RBBP9 inh)
Cc1ccc(C2c3c(n[nH]c3C)C(=O)N2Cc2ccccc2)cc1 (configuration not stated)	none (no result: RBBP9 inh, ABHD5 PLIN5 PPI)
CSc1ccccc1C(=O)NCc1ccccc1C	UHRF1 MBD2 ctr 22
Cn1c(N)c(S(=O)(=O)N2CCN(c3ccccc3F)CC2)c(=O)n(C)c1=O	none (no result: RBBP9 inh)
COc1ccccc1Nc1ccc(C(=O)NC2CCCCC2)cn1	UHRF1 MBD2 ctr 27
CCC(=O)Nc1ccc2nc3c(=O)[nH]c(=S)[nH]c3nc2c1	none (no result: RBBP9 inh)
CCOC(=O)C1CCCN(c2cc(NCCCO)c([N+](=O)[O-])c3nonc23)C1 (configuration not stated)	none (no result: ABHD5 PLIN5 PPI)
Cc1ccc(NC(=O)CN2C(=O)S/C(=C/c3ccc(-c4cccc(C(=O)O)c4)o3)C2=O)cc1	UHRF1 MBD2 ctr 23
CCN(C(=O)COC(=O)/C=C/c1cnc2ccccc2n1)c1ccccc1	UHRF1 MBD2 ctr 25.7
CCNC(=O)Nc1ccc2c(c1)C(=O)N(C)[C@H]1CC[C@H](CC(=O)N[C@H](C)c3ccccc3)O[C@@H]1CO2	none (no result: RBBP9 inh, ABHD5 PLIN5 PPI)
C=CCN1[C@@H](CC(C)C)COc2cc(F)ccc2S1(=O)=O	none (no result: RBBP9 inh, ABHD5 PLIN5 PPI)
COc1ccc(S(=O)(=O)NCc2ccccn2)cc1NC(=O)c1ccccc1	UHRF1 MBD2 ctr 36 (no result: RBBP9 inh)
CCCn1cc(C(=O)Nc2ccc(Oc3cccnc3)cc2)c2ccccc21	none (no result: RBBP9 inh, ABHD5 PLIN5 PPI)
CCOC(=O)c1c(C)[nH]c(C)c1S(=O)(=O)NCCN1CCN(c2cc(Cl)ccc2C)CC1	UHRF1 MBD2 ctr 58 (no result: RBBP9 inh)
O=[N+]([O-])c1ccc(O)c(C=NNc2ccc(S(=O)(=O)O)cc2)c1	UHRF1 MBD2 ctr 24 (no result: RBBP9 inh)
COP1(=O)CCOCC[C@H](CC(C)C)NC(=O)[C@H](CC(C)C)N1 (some centres not stated)	none (no result: RBBP9 inh, ABHD5 PLIN5 PPI)
Cc1ccc(O)c(NC(=O)CSc2n[nH]c(C)c2[N+](=O)[O-])c1	UHRF1 MBD2 ctr 33
CN(C)CCCN(C(=O)c1ccc(S(=O)(=O)N2CCc3ccccc32)cc1)c1nc2ccc(Cl)cc2s1	PRMT1 FP inh 27 (no result: RBBP9 inh)
